From ChEMBL document CHEMBL5634209, “Computational design, synthesis, and assessment of 3-(4-(4-(1,3,4-oxadiazol-2-yl)-1H-imidazol-2-yl)phenyl)-1,2,4-oxadiazole derivatives as effective epidermal growth factor receptor inhibitors: a prospective strategy for anticancer therapy” (RSC Med Chem, 2024)

Legend:
[1] = Selectivity index, ratio of IC50 for cytotoxicity against African green monkey Vero cells to IC50 for antiproliferative activity against human A549 cells; assay type: toxicity, cell-based; settings: Vero cells versus A549 cells, read-out: Ratio IC50
DU-145 = test: Antiproliferative activity against human DU-145 cells assessed as reduction in cell viability measured after 48 hrs by MTT assay; assay type: functional, cell-based; settings: DU-145, 48 h
In short: (§1)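 Cells were grown at 37 °C in 5% CO2 in medium with 10% FBS: RPMI-1640 for A549, DU-145 and HepG2, and DMEM/F12 for PC-3. They were seeded at 5×10^3/well. At 70–80% confluence they were exposed to a concentration range diluted from a 60 mM DMSO stock for 48 h at 37 °C, with 0.1% DMSO as vehicle. MTT 5 mg/mL stock was added for 4 h, formazan dissolved in DMSO, A570 read, and % inhibition calculated against control. IC50 was taken from the concentration series.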

[2] = Selectivity index, ratio of IC50 for cytotoxicity against African green monkey Vero cells to IC50 for antiproliferative activity against human HepG2 cells; assay type: toxicity, cell-based; settings: Vero cells versus HepG2 cells, read-out: Ratio IC50
[3] = Selectivity index, ratio of IC50 for cytotoxicity against African green monkey Vero cells to IC50 for antiproliferative activity against human PC-3 cells; assay type: toxicity, cell-based; settings: Vero cells versus PC-3 cells, read-out: Ratio IC50
HepG2 = test: Antiproliferative activity against human HepG2 cells assessed as reduction in cell viability measured after 48 hrs by MTT assay; assay type: functional, cell-based; settings: HepG2, 48 h; in short: as §1
A549 = test: Antiproliferative activity against human A549 cells assessed as reduction in cell viability measured after 48 hrs by MTT assay; assay type: functional, cell-based; settings: A549, 48 h; in short: as §1
[4] = Selectivity index, ratio of IC50 for cytotoxicity against African green monkey Vero cells to IC50 for antiproliferative activity against human DU-145 cells; assay type: toxicity, cell-based; settings: Vero cells versus DU-145 cells, read-out: Ratio IC50
PC-3 = test: Antiproliferative activity against human PC-3 cells assessed as reduction in cell viability measured after 48 hrs by MTT assay; assay type: functional, cell-based; settings: PC-3, 48 h; in short: as §1
[5] = Cytotoxicity against African green monkey Vero cells assessed as reduction in cell viability measured after 48 hrs by MTT assay; assay type: toxicity, cell-based; settings: African green monkey (Chlorocebus sabaeus)

Structure (SMILES)	selectivity ratio [1]	IC50 (DU-145) [µM]	selectivity ratio [2]	selectivity ratio [3]	IC50 (HepG2) [µM]	IC50 (A549) [µM]	selectivity ratio [4]	IC50 (PC-3) [µM]	IC50 at 48 h [5] [µM]
COc1cc([C@@H]2c3cc4c(cc3[C@@H](O[C@@H]3O[C@@H]5CO[C@@H](C)O[C@H]5[C@H](O)[C@H]3O)[C@H]3COC(=O)[C@H]23)OCO4)cc(OC)c1O [ETOPOSIDE]	8.11	1.97	11.8	10.5	2.11	3.08	12.7	2.39	> 25
Cc1ccc(-c2nc(-c3ccc(-c4nc(-c5nnc(-c6ccncc6)o5)c[nH]4)cc3)no2)cc1	7.38	2.34	7.1	8.02	2.12	2.03	6.41	1.87	> 15
O=[N+]([O-])c1cc(-c2nc(-c3ccc(-c4nc(-c5nnc(-c6ccncc6)o5)c[nH]4)cc3)no2)cc([N+](=O)[O-])c1	4.55		6.92	4.01	3.61	5.49		6.22	> 25
Brc1ccc(-c2nc(-c3ccc(-c4nc(-c5nnc(-c6ccncc6)o5)c[nH]4)cc3)no2)cc1	7.46	4.25	5.31	5.34	3.76	2.68	4.7	3.47	> 20
Clc1ccc(-c2nc(-c3ccc(-c4nc(-c5nnc(-c6ccncc6)o5)c[nH]4)cc3)no2)cc1	5.16		4.32	5.46	5.78	4.84		4.58	> 25
